Experiment [1] is filed under the species Cavia porcellus. Briefly: Chronotropic activity at L type calcium channel in guinea pig right atrium assessed as decrease in spontaneous beating at 10 uM relative to control. Type of experiment: tissue-based. More on the design: scale not given: the % may be the effect or the level left. To be noted: Cardiac atrium.
Experiment [2] in a line: Inotropic activity at L type calcium channel in guinea pig left atrium assessed as decrease in tension. Type of experiment: tissue-based. The following applies: Cavia porcellus, Cardiac atrium. The method in brief: (§1)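 Guinea-pig atria: left atrium driven at 1 Hz for inotropy, spontaneously beating right atrium for chronotropy. Increasing cumulative doses, readout is percent decrease. EC50 (inotropic) and EC30 (chronotropic) by Litchfield–Wilcoxon probit analysis on log concentration–response curves, n = 6–7. Not calculated when the maximum effect was below 50%.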

The species entered for experiment [3] is Cavia porcellus. Description: Activity at L type calcium channel in K+ depolarized guinea pig aortic strip assessed as inhibition of calcium induced contraction at 100 uM. The experiment is classed as tissue-based. More on the design: scale not given: the % may be the effect or the level left. The following applies: Aorta. The method in brief: (§2)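 Guinea-pig aortic strips depolarized with 80 mM K+. Drugs added cumulatively. Readout is percent inhibition of calcium-induced contraction, n = 5–6. Control versus treated values tested at each concentration by Student's t-test, P < 0.05.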

The species entered for experiment [4] is Cavia porcellus. Briefly: Inotropic activity at L type calcium channel in guinea pig left atrium assessed as decrease in tension at 1 uM relative to control. Type of experiment: tissue-based. More on the design: scale not given: the % may be the effect or the level left. To be noted: Cardiac atrium.
The species entered for experiment [5] is Cavia porcellus. Briefly: Activity at L type calcium channel in K+ depolarized guinea pig longitudinal smooth muscle assessed as inhibition of calcium induced contraction at 10 uM. More on the design: scale not given: the % may be the effect or the level left.
Experiment [6] is described as follows: Activity at L type calcium channel in K+ depolarized guinea pig longitudinal smooth muscle assessed as inhibition of calcium induced contraction. Also noted: species or system Cavia porcellus.
The species named for experiment [7] is Cavia porcellus. Description: Activity at L type calcium channel in K+ depolarized guinea pig aortic strip assessed as inhibition of calcium induced contraction at 50 uM. The experiment is classed as tissue-based. Also noted: scale not given: the % may be the effect or the level left. To be noted: Aorta. Summed up: as §2
The species entered for experiment [8] is Cavia porcellus. Description: Inotropic activity at L type calcium channel in guinea pig left atrium assessed as decrease in tension at 50 uM relative to control. Type of experiment: tissue-based. More on the design: scale not given: the % may be the effect or the level left. The following applies: Cardiac atrium.
For experiment [9], the species on record is Cavia porcellus. Description: Chronotropic activity at L type calcium channel in guinea pig right atrium assessed as decrease in spontaneous beating. The experiment is classed as tissue-based. The following applies: Cardiac atrium. The method in brief:
as §1

The species entered for experiment [10] is Cavia porcellus. Briefly: Inotropic activity at L type calcium channel in guinea pig left atrium assessed as decrease in tension at 100 uM relative to control. The experiment is classed as tissue-based. More on the design: scale not given: the % may be the effect or the level left. To be noted: Cardiac atrium.
The species entered for experiment [11] is Cavia porcellus. Description: Chronotropic activity at L type calcium channel in guinea pig right atrium assessed as decrease in spontaneous beating at 5 uM relative to control. The experiment is classed as tissue-based. More on the design: scale not given: the % may be the effect or the level left. To be noted: Cardiac atrium.
Experiment [12] is filed under the species Cavia porcellus. Briefly: Chronotropic activity at L type calcium channel in guinea pig right atrium assessed as decrease in spontaneous beating at 100 uM relative to control. Type of experiment: tissue-based. More on the design: scale not given: the % may be the effect or the level left. To be noted: Cardiac atrium.
Experiment [13] is filed under the species Cavia porcellus. Description: Activity at L type calcium channel in K+ depolarized guinea pig longitudinal smooth muscle assessed as inhibition of calcium induced contraction at 100 uM. Also noted: scale not given: the % may be the effect or the level left.
The species named for experiment [14] is Cavia porcellus. Briefly: Chronotropic activity at L type calcium channel in guinea pig right atrium assessed as decrease in spontaneous beating at 50 uM relative to control. The experiment is classed as tissue-based. More on the design: scale not given: the % may be the effect or the level left. The following applies: Cardiac atrium.
The species named for experiment [15] is Cavia porcellus. Description: Inotropic activity at L type calcium channel in guinea pig left atrium assessed as decrease in tension at 5 uM relative to control. Type of experiment: tissue-based. Also noted: scale not given: the % may be the effect or the level left. To be noted: Cardiac atrium.

The EC50 is the concentration at which the effect is half-maximal. As usually defined, the IC50 is the concentration needed to halve the response being measured. Regarding `COC(=O)C1=C(C)NC(C)=C(C(=O)OC)C1c1c(-c2ccccc2C(F)(F)F)nc2sccn12`, the Activity was 25% in the experiment filed under Cavia porcellus [1], 24% in the experiment listed under Cavia porcellus [3], 56% in the experiment listed under Cavia porcellus [4] and 92% in the experiment filed under Cavia porcellus [5]. Moreover, the EC50 in experiment [2] came out at 93 nM. Further, the IC50 in experiment [6] was determined as 1660 nM.

On to `COC(=O)C1=C(C)NC(C)=C(C(=O)OC)C1c1c(C(F)(F)F)nc2sc(C)cn12`, for which the Activity came out at 28% in the experiment filed under Cavia porcellus [7], 36% in the experiment filed under Cavia porcellus [1] and 46% in the experiment listed under Cavia porcellus [4].

Broadly, the EC30 is the concentration at which the effect reaches the 30% level. For `CCc1cn2c(C3C(C(=O)OC)=C(C)NC(C)=C3C(=O)OC)c(-c3cc(OC)ccc3OC)nc2s1`, the figures for the Activity in the experiment listed under Cavia porcellus [8], in the experiment listed under Cavia porcellus [7] and in the experiment filed under Cavia porcellus [1] were 72%, 29% and 92%, respectively. The concentration for an effect of 30% (EC30) in the experiment filed under Cavia porcellus [9] was found to be 0.73 µM. Also, in [2], the EC50 is 2240 nM.

For the compound `COC(=O)C1=C(C)NC(C)=C(C(=O)OC)C1c1c(-c2ccccc2)nc2sc(C)c(C)n12`, the Activity in the experiment filed under Cavia porcellus [10] worked out at 76%; in the experiment filed under Cavia porcellus [11], 94%; in the experiment filed under Cavia porcellus [3] it was 12%. Further, in the experiment filed under Cavia porcellus [9], the EC30 came to 0.33 µM. Besides, in experiment [2], the EC50 amounted to 590 nM.

Regarding `COC(=O)C1=C(C)NC(C)=C(C(=O)OC)C1c1c(-c2cc(OC)ccc2OC)nc2sc(Cl)cn12`, the Activity was found to be 84% in the experiment filed under Cavia porcellus [12], 55% in the experiment filed under Cavia porcellus [10] and 11% in the experiment listed under Cavia porcellus [3]. In addition, the EC30 in the experiment listed under Cavia porcellus [9] stood at 0.36 µM. Moreover, in [2], the EC50 turned out to be 900 nM.

With `CCCc1cn2c(C3C(C(=O)OC)=C(C)NC(C)=C3C(=O)OC)c(-c3c(OC)ccc(OC)c3[N+](=O)[O-])nc2s1`, the Activity in the experiment filed under Cavia porcellus [8] came out at 55%; in the experiment filed under Cavia porcellus [11], 25%; in the experiment filed under Cavia porcellus [3], 5%; in the experiment listed under Cavia porcellus [13], 89%. The EC50 in experiment [2] amounted to 39 nM. In [6], the IC50 was 12800 nM.

`COC(=O)C1=C(C)NC(C)=C(C(=O)OC)C1c1c(-c2ccccc2)nc2sc(Cl)cn12`: the figures for the Activity in the experiment listed under Cavia porcellus [7], in the experiment listed under Cavia porcellus [10] and in the experiment listed under Cavia porcellus [1] were 22%, 58% and 87%, respectively. Also, the EC30 in the experiment listed under Cavia porcellus [9] worked out at 2.14 µM. For the same compound, the EC50 in experiment [2] turned out to be 1960 nM.

As to `COC(=O)C1=C(C)NC(C)=C(C(=O)OC)C1c1c(-c2ccccc2)nc2scc(C)n12`, the Activity turned out to be 30% in the experiment filed under Cavia porcellus [7], 59% in the experiment listed under Cavia porcellus [10] and 88% in the experiment listed under Cavia porcellus [11]. For the same compound, the EC30 in the experiment filed under Cavia porcellus [9] was 0.64 µM. For the same compound, in [2], the EC50 was found to be 830 nM.

With `COC(=O)C1=C(C)NC(C)=C(C(=O)OC)C1c1c(-c2ccc(OC)c(OC)c2)nc2sccn12`, the results for the Activity in the experiment listed under Cavia porcellus [7], in the experiment filed under Cavia porcellus [10] and in the experiment listed under Cavia porcellus [14] were 15%, 61% and 80%, respectively. Besides, the EC30 in the experiment listed under Cavia porcellus [9] is 1.44 µM. Besides, the EC50 in experiment [2] is 2640 nM.

On to `COC(=O)C1=C(C)NC(C)=C(C(=O)OC)C1c1c(-c2cc(OC)ccc2OC)nc2sc(C)cn12`, for which the Activity in the experiment listed under Cavia porcellus [8] was 78%; in the experiment listed under Cavia porcellus [1], 58%; in the experiment listed under Cavia porcellus [3], 15%. In the experiment listed under Cavia porcellus [9], the 30% effect concentration (EC30) turned out to be 1.36 µM. Further, the EC50 in [2] came to 1430 nM.

Regarding `COC(=O)C1=C(C)NC(C)=C(C(=O)OC)C1c1c(-c2cc(OC)c(OC)cc2[N+](=O)[O-])nc2sccn12`, the Activity in the experiment listed under Cavia porcellus [8] was 91%; in the experiment filed under Cavia porcellus [14], 90%; in the experiment listed under Cavia porcellus [3], 35%. For the same compound, the EC30 in the experiment listed under Cavia porcellus [9] was determined as 6.97 µM. For the same compound, in [2], the EC50 stood at 1340 nM.

In the case of `COC(=O)C1=C(C)NC(C)=C(C(=O)OC)C1c1c(-c2c(OC)ccc(OC)c2[N+](=O)[O-])nc2sc(C)cn12`, the Activity in the experiment filed under Cavia porcellus [12] was 47%; in the experiment filed under Cavia porcellus [15], 71%; in the experiment listed under Cavia porcellus [3], 27%. Also, the EC50 in [2] is 93 nM.

With `COC(=O)C1=C(C)NC(C)=C(C(=O)OC)C1c1c(-c2cc(OC)c([N+](=O)[O-])cc2OC)nc2sccn12`, the Activity in the experiment filed under Cavia porcellus [15] came out at 54%; in the experiment filed under Cavia porcellus [7], 35%; in the experiment listed under Cavia porcellus [1] it was 67%; in the experiment listed under Cavia porcellus [5], 97%. Moreover, in the experiment listed under Cavia porcellus [9], the EC30 worked out at 3.97 µM. Moreover, the EC50 in experiment [2] is 54 nM. In addition, the IC50 in experiment [6] is 2560 nM.

Take `COC(=O)C1=C(C)NC(C)=C(C(=O)OC)C1c1c(-c2ccccc2OC)nc2sccn12`: the Activity in the experiment filed under Cavia porcellus [12] was determined as 95%; in the experiment listed under Cavia porcellus [10] it was 54%; in the experiment listed under Cavia porcellus [3], 28%. In addition, the 30% effect concentration (EC30) in the experiment filed under Cavia porcellus [9] was 1.99 µM. Moreover, in [2], the EC50 came out at 1970 nM.

(Values after ChEMBL document CHEMBL1142303, “Imidazo[2,1-b]thiazole system: a scaffold endowing dihydropyridines with selective cardiodepressant activity” (J Med Chem, 2008).)
